Consider three compounds from ChEMBL document CHEMBL1123374, “Comparative pharmacology in the rat of ketamine and its two principal metabolites, norketamine and (Z)-6-hydroxynorketamine” (J Med Chem, 1986).

SMILES strings stand for the structures.

The nature of data set [1]: Partition coefficient was expressed as the ratio of the equilibrium concentration in benzene solvent to that in an equal volume of pH 7.4 aqueous buffer. The format is ADME. In a few lines: (§1)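 Compound at 100 µg/mL in organic solvent shaken with equal volume 0.1 M sodium phosphate buffer pH 7.4, 30 min, ambient temperature; phases separated by centrifugation, each quantified by GC against internal standard; coefficient = organic/aqueous concentration ratio; triplicate per solvent, mean ± SEM.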

The nature of data set [2]: Partition coefficient was expressed as the ratio of the equilibrium concentration in chloroform solvent to that in an equal volume of pH 7.4 aqueous buffer. The format is ADME. Summed up:
as §1

The nature of data set [3]: Partition coefficient was expressed as the ratio of the equilibrium concentration in n-heptane solvent to that in an equal volume of pH 7.4 aqueous buffer. The format is ADME. In a few lines:
as §1

For another data set, the system named is Rattus norvegicus. Put plainly: Compound was administered to male Sprague-Dawley rats (250-300 g) by intravenous (iv) bolus injection at a dose of 40 mg/kg. The format is functional. Summed up:
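Male Sprague-Dawley rats (250-300 g) with right jugular vein catheter, 48 h recovery; 40 mg/kg iv bolus as free base in propylene glycol/ethanol/water (40/10/50) or HCl salt in 0.9% saline; controls given vehicle. Anesthesia duration by loss of righting reflex; locomotor activity by stabilimeter, excitation ended at <2 events per 3 min; mean ± SEM, n = 4.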

With `NC1(c2ccccc2Cl)CCCCC1=O` (stereo not given) [NORKETAMINE], the results for the Partition coefficient in data set [1], in data set [2] and in data set [3] were 52.6, 296 and 1.86, respectively. This compound also showed a Duration of anesthesia with Rattus norvegicus of 3.24 min. For the same compound, the “Duration of increase in SLA” value with Rattus norvegicus was determined as 7.15 min.
In the same order, the values of `NC1(c2ccccc2Cl)CCC[C@@H](O)C1=O` (stereo not given in full) are 1.44, 19.4, 0.00963, 0 min and 0 min.
For `CNC1(c2ccccc2Cl)CCCCC1=O` (stereo not given) [KETAMINE], the Partition coefficient in data set [1] came to 98.6; in data set [2] it was 299; in data set [3] it was 6.36. This compound also showed a Duration of anesthesia with Rattus norvegicus of 7.11 min. Also, the “Duration of increase in SLA” value in the data set on Rattus norvegicus worked out at 24.65 min.
